Calls of active or inactive are those of the source. The calls are words filed in the database; no cut-off is given here.
Key:
[1] = system: HeLa; test: Induction of cell cycle arrest in human HeLa cells assessed as accumulation at G1 phase at 5 uM after 24 hrs by flow cytometry relative to control; assay type: functional
In short: (§1)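 Cells were seeded at 3×10⁵ per well in 6-well plates and treated after overnight incubation for 24 and 48 h. They were trypsinized, washed three times in PBS, fixed in cold ethanol and stored at −20 °C. Pellets were washed twice in PBS and treated with RNase A at 37 °C for 15 min, then stained with PI for 30 min in the dark. DNA content was measured by flow cytometry.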

[2] = system: HeLa; test: Induction of cell cycle arrest in human HeLa cells assessed as accumulation at S phase at 1 uM after 24 hrs by flow cytometry relative to control; assay type: functional; in short: as §1
[3] = system: MIA PaCa-2; test: Induction of cell cycle arrest in human MIAPaCa2 cells assessed as accumulation at subG1 phase at 1 uM after 24 hrs by flow cytometry (reference value: 0.32 +/- 0.009%); assay type: functional
[4] = system: SW-620; test: Induction of cell cycle arrest in human SW620 cells assessed as accumulation at S phase at 1 uM after 24 hrs by flow cytometry (reference value: 37.7 +/- 0.01%); assay type: functional
[5] = system: MIA PaCa-2; test: Induction of cell cycle arrest in human MIAPaCa2 cells assessed as accumulation at subG1 phase at 5 uM after 24 hrs by flow cytometry (reference value: 0.32 +/- 0.009%); assay type: functional
[6] = system: MIA PaCa-2; test: Induction of cell cycle arrest in human MIAPaCa2 cells assessed as accumulation at G2/M phase at 1 uM after 48 hrs by flow cytometry (reference value: 9.35 +/- 0.92%); assay type: functional
[7] = system: HeLa; test: Induction of cell cycle arrest in human HeLa cells assessed as accumulation at subG1 phase at 1 uM after 48 hrs by flow cytometry relative to control; assay type: functional; in short: as §1
[8] = system: MIA PaCa-2; test: Induction of cell cycle arrest in human MIAPaCa2 cells assessed as accumulation at subG1 phase at 1 uM after 48 hrs by flow cytometry (reference value: 0.20 +/- 0.06%); assay type: functional
[9] = system: HeLa; test: Induction of cell cycle arrest in human HeLa cells assessed as accumulation at subG1 phase at 5 uM after 48 hrs by flow cytometry relative to control; assay type: functional; in short: as §1
[10] = system: HeLa; test: Induction of cell cycle arrest in human HeLa cells assessed as accumulation at subG1 phase at 1 uM after 24 hrs by flow cytometry relative to control; assay type: functional; in short: as §1
[11] = system: HeLa; test: Induction of cell cycle arrest in human HeLa cells assessed as accumulation at G2/M phase at 1 uM after 24 hrs by flow cytometry relative to control; assay type: functional; in short: as §1
[12] = system: HeLa; test: Cytostatic activity against human HeLa cells assessed as inhibition of cell proliferation after 72 hrs by MTT assay; assay type: functional, cell-based
In short: (§2)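 Monolayer cells grown in DMEM with 10% FBS were seeded on day 0 at 3000–6000 cells/well, set by each line's doubling time. Agents were added the next step in five 10-fold dilutions (0.01–100) for 72 h, with DMSO ≤0.1% and a solvent control. MTT absorbance was converted to percentage growth versus untreated wells on the same plate. Where all PGs exceeded 50, the top concentration was reported as ">". ANOVA/Tukey, p<0.05.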

[13] = system: MIA PaCa-2; test: Induction of cell cycle arrest in human MIAPaCa2 cells assessed as accumulation at subG1 phase at 5 uM after 48 hrs by flow cytometry (reference value: 0.20 +/- 0.06%); assay type: functional
[14] = system: MIA PaCa-2; test: Induction of cell cycle arrest in human MIAPaCa2 cells assessed as accumulation at G2/M phase at 5 uM after 48 hrs by flow cytometry (reference value: 9.35 +/- 0.92%); assay type: functional
[15] = system: HeLa; test: Induction of cell cycle arrest in human HeLa cells assessed as accumulation at G2/M phase at 5 uM after 48 hrs by flow cytometry relative to control; assay type: functional; in short: as §1
[16] = system: MIA PaCa-2; test: Induction of cell cycle arrest in human MIAPaCa2 cells assessed as accumulation at G1 phase at 1 uM after 48 hrs by flow cytometry (reference value: 44.7 +/- 7.21%); assay type: functional
[17] = system: MIA PaCa-2; test: Induction of apoptosis in human MIAPaCa2 cells at 1 to 5 uM after 24 to 48 hrs by annexin V-/PI staining
[18] = system: SW-620; test: Induction of cell cycle arrest in human SW620 cells assessed as accumulation at subG1 phase at 5 uM after 24 hrs by flow cytometry (reference value: 0.37 +/- 0.36%); assay type: functional
[19] = system: SW-620; test: Induction of cell cycle arrest in human SW620 cells assessed as accumulation at subG1 phase at 1 uM after 48 hrs by flow cytometry (reference value: 0.18 +/- 0.036%); assay type: functional
[20] = system: HeLa; test: Induction of apoptosis in human HeLa cells at 1 to 5 uM after 24 to 48 hrs by annexin V/PI staining; assay type: functional, cell-based
In short: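 Cells were seeded on slides, incubated 24 h, then exposed to compound for 24 and 48 h. They were washed with PBS and binding buffer, incubated with annexin-V for 10 min, washed with binding buffer, and stained with PI.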

[21] = system: SW-620; test: Induction of cell cycle arrest in human SW620 cells assessed as accumulation at subG1 phase at 1 uM after 24 hrs by flow cytometry (reference value: 0.37 +/- 0.36%); assay type: functional
[22] = system: SW-620; test: Cytostatic activity against human SW620 cells assessed as inhibition of cell proliferation after 72 hrs by MTT assay; assay type: functional, cell-based; conditions: SW-620, 72 h; in short: as §2
[23] = system: SW-620; test: Induction of cell cycle arrest in human SW620 cells assessed as accumulation at G1 phase at 5 uM after 24 hrs by flow cytometry (reference value: 51.6 +/- 0.07%); assay type: functional
[24] = system: MIA PaCa-2; test: Induction of cell cycle arrest in human MIAPaCa2 cells assessed as accumulation at S phase at 5 uM after 24 hrs by flow cytometry (reference value: 34.3 +/- 0.07%); assay type: functional
[25] = system: HeLa; test: Induction of cell cycle arrest in human HeLa cells assessed as accumulation at G1 phase at 1 uM after 24 hrs by flow cytometry relative to control; assay type: functional; in short: as §1
[26] = system: HeLa; test: Induction of cell cycle arrest in human HeLa cells assessed as accumulation at S phase at 5 uM after 48 hrs by flow cytometry relative to control; assay type: functional; in short: as §1

Nc1ncn(C/C=C2\OC(=O)C(OCc3ccccc3)=C2OCc2ccccc2)c(=O)n1
Activity [1]: 16.5%
Activity [2]: 58.8%
Activity [3]: 0.2%
Activity [4]: 50.5%
Activity [5]: 0.21%
Activity [6]: 12.9%
Activity [7]: 0.02%
Activity [8]: 0.18%
Activity [9]: 0.23%
Activity [10]: 0%
Activity [11]: 11.9%
IC50 [12]: 5.91 µM
Activity [13]: 0.31%
Activity [14]: 10.2%
Activity [15]: 13.9%
Activity [16]: 22.9%
Activity [17]: inactive
Activity [18]: 0.2%
Activity [19]: 0.05%
Activity [20]: inactive
Activity [21]: 0.56%
IC50 [22]: 5.62 µM
Activity [23]: 24.1%
Activity [24]: 57.4%
Activity [25]: 29.4%
Activity [26]: 62.3%
